Experimental data from ChEMBL document CHEMBL1124683, “Synthesis and in vitro activity of 1 beta-methyl C-2 quaternary heterocyclic alkylthio carbapenems” (J Med Chem, 1989).
In brackets after ≈: the same amount, converted by molar mass.

What was measured:
Sus scrofa = species: Sus scrofa; assay: Compound was evaluated for the rate of hydrolysis by renal dipeptidase relative to hog renal dipeptidase; format: ADME; conditions: pig; in the assay text read “relative to imipenem” for “relative to hog renal dipeptidase”
Method in brief: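 Purified hog renal dipeptidase. Substrate was 0.10 mM carbapenem in 50 mM MOPS, pH 7.1, freshly prepared. λmax and ε came from the UV difference spectrum before and after β-lactam cleavage by hydroxylamine at 25 °C. Spontaneous absorbance change was followed at 25 °C, then enzyme was added to give ≥10^-4 AU/s. The corrected rate was converted to nmol min^-1 (mL enzyme)^-1 and expressed relative to imipenem.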

Escherichia coli = assay: Compound was tested in vitro for antibacterial activity against Escherichia coli A-15119; format: functional
Method in brief: (§1)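 MIC by serial 2-fold dilution in Mueller-Hinton agar, or in broth. Agar surface or broth was inoculated with an appropriately diluted 18–24-h broth culture. Incubation was 37 °C for 17 h. The MIC was the lowest concentration that inhibited visible growth.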

Pseudomonas aeruginosa = assay: Compound was tested in vitro for antibacterial activity against Pseudomonas aeruginosa; format: functional; method in brief: as §1
Proteus vulgaris = assay: Compound was tested in vitro for antibacterial activity against Proteus vulgaris A-21559; format: functional; method in brief: as §1
Serratia marcescens = assay: Compound was tested in vitro for antibacterial activity against Serratia marcescens A-20019; format: functional; method in brief: as §1
Staphylococcus aureus [1] = assay: (§2) Compound was tested in vitro for antibacterial activity against Staphylococcus aureus, pen-res A-9606; format: functional; method in brief: as §1
Enterobacter cloacae = assay: Compound was tested in vitro for antibacterial activity against Enterobacter cloacae A-9695; format: functional; method in brief: as §1
Staphylococcus aureus [2] = assay: as §2; format: functional, staphylococcus aure; method in brief: as §1

Relative rate (Sus scrofa)	MIC (Escherichia coli) [µg/mL]	MIC (Pseudomonas aeruginosa) [µg/mL]	MIC (Proteus vulgaris) [µg/mL]	MIC (Serratia marcescens) [µg/mL]	MIC (Staphylococcus aureus [1]) [µg/mL]	MIC (Enterobacter cloacae) [µg/mL]	MIC (Staphylococcus aureus [2]) [µg/mL]	Structure (SMILES)
0.84	0.03 (≈ 0.0897 µM)	0.5 (≈ 1.5 µM)	0.03 (≈ 0.0897 µM)	0.13 (≈ 0.389 µM)	0.016 (≈ 0.0478 µM)	–	–	CC(O)[C@H]1C(=O)N2C(C(=O)[O-])=C(SCc3cc[n+](C)cc3)CC12 (some centres not stated)
0.4	0.008 (≈ 0.023 µM)	0.5 (≈ 1.44 µM)	0.03 (≈ 0.0861 µM)	0.03 (≈ 0.0861 µM)	0.016 (≈ 0.0459 µM)	0.016 (≈ 0.0459 µM)	–	Cc1c(CSC2=C(C(=O)[O-])N3C(=O)[C@H](C(C)O)C3C2)ccc[n+]1C (some centres not stated)
0.94	0.008 (≈ 0.0237 µM)	16 (≈ 47.4 µM)	0.016 (≈ 0.0474 µM)	0.016 (≈ 0.0474 µM)	0.016 (≈ 0.0474 µM)	0.016 (≈ 0.0474 µM)	–	CC(O)[C@H]1C(=O)N2C(C(=O)O)=C(SCc3nccn3C)[C@H](C)C12 (some centres not stated)
3.84	0.03 (≈ 0.0936 µM)	32 (≈ 99.9 µM)	0.03 (≈ 0.0936 µM)	0.13 (≈ 0.406 µM)	0.03 (≈ 0.0936 µM)	0.5 (≈ 1.56 µM)	–	CC(O)[C@H]1C(=O)N2C(C(=O)O)=C(SCc3ccncc3)CC12 (some centres not stated)
0.01	0.004 (≈ 0.011 µM)	2 (≈ 5.52 µM)	0.03 (≈ 0.0828 µM)	0.16 (≈ 0.441 µM)	0.016 (≈ 0.0441 µM)	0.016 (≈ 0.0441 µM)	–	Cc1c(CSC2=C(C(=O)[O-])N3C(=O)[C@H](C(C)O)C3[C@H]2C)ccc[n+]1C (some centres not stated)
0.003	0.004 (≈ 0.0114 µM)	1 (≈ 2.85 µM)	0.016 (≈ 0.0455 µM)	0.03 (≈ 0.0854 µM)	0.008 (≈ 0.0228 µM)	0.06 (≈ 0.171 µM)	–	CC(O)[C@H]1C(=O)N2C(C(=O)[O-])=C(SCc3n(C)cc[n+]3C)[C@H](C)C12 (some centres not stated)
0.02	0.016 (≈ 0.0459 µM)	0.5 (≈ 1.44 µM)	0.03 (≈ 0.0861 µM)	0.03 (≈ 0.0861 µM)	0.016 (≈ 0.0459 µM)	0.06 (≈ 0.172 µM)	–	CC(O)[C@H]1C(=O)N2C(C(=O)[O-])=C(SCc3cc[n+](C)cc3)[C@H](C)C12 (some centres not stated)
0.2	0.008 (≈ 0.0237 µM)	2 (≈ 5.93 µM)	0.008 (≈ 0.0237 µM)	0.016 (≈ 0.0474 µM)	–	0.03 (≈ 0.0889 µM)	0.004 (≈ 0.0119 µM)	CC(O)[C@H]1C(=O)N2C(C(=O)[O-])=C(SCc3n(C)cc[n+]3C)CC12 (some centres not stated)

Structure (SMILES)	Relative rate (Sus scrofa)	MIC (Escherichia coli) [µg/mL]	MIC (Pseudomonas aeruginosa) [µg/mL]	MIC (Proteus vulgaris) [µg/mL]	MIC (Serratia marcescens) [µg/mL]	MIC (Staphylococcus aureus [1]) [µg/mL]	MIC (Enterobacter cloacae) [µg/mL]	MIC (Staphylococcus aureus [2]) [µg/mL]
C[C@@H](O)[C@H]1C(=O)N2C(C(=O)O)=C(SCCN=CN)C[C@H]12 [IMIPENEM ANHYDROUS]	1	0.016 (≈ 0.0534 µM)	0.25 (≈ 0.835 µM)	0.03 (≈ 0.1 µM)	0.03 (≈ 0.1 µM)	0.008 (≈ 0.0267 µM)	0.06 (≈ 0.2 µM)	–
